Data reported in ChEMBL document CHEMBL1671627, “Increasing trends in antimicrobial resistance among clinically important anaerobes and Bacteroides fragilis isolates causing nosocomial infections: emerging resistance to carbapenems” (2008).
In brackets after ≈: the same amount, converted by molar mass.

Assays:
Bacteroides fragilis = assay: Antibacterial activity against Bacteroides fragilis assessed as susceptible isolates by CLSI agar dilution method; assay type: functional
Phocaeicola vulgatus [1] = assay: Antibacterial activity against beta-lactamase producing Bacteroides vulgatus by CLSI agar dilution method; assay type: functional
Phocaeicola vulgatus [2] = assay: Antibacterial activity against beta-lactamase producing Bacteroides vulgatus assessed as susceptible isolates by CLSI agar dilution method in presence of Tazobactam; assay type: functional
Outline: (§1)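 CLSI agar dilution MICs for anaerobic blood isolates (nonduplicate) collected from bloodstream-infection patients at a Taiwanese tertiary hospital, January–December 2006. Isolates were spotted by Steers replicator onto supplemented Brucella blood agar and incubated anaerobically for 48 h at 35°C. MIC was the lowest drug concentration inhibiting growth. Each run included B. fragilis ATCC 25285, B. thetaiotaomicron ATCC 29741 and E. lentum ATCC 43055 as quality-control strains.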

Bacteroides uniformis [3] = assay: Antibacterial activity against beta-lactamase producing Bacteroides uniformis assessed as resistant isolates by CLSI agar dilution method in presence of Tazobactam; assay type: functional
Outline: (§2)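 207 nonduplicate anaerobic blood isolates from patients with bloodstream infections at NTUH, collected January–December 2006. MICs were determined by agar dilution following CLSI guidelines. Inocula were applied with a Steers replicator onto supplemented Brucella blood agar and incubated 48 h at 35°C in an anaerobic chamber. MIC was the lowest concentration inhibiting growth. B. fragilis ATCC 25285, B. thetaiotaomicron ATCC 29741 and E. lentum ATCC 43055 served as controls in each run.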

Bacteroides caccae = assay: Antibacterial activity against beta-lactamase producing Bacteroides caccae assessed as resistant isolates by CLSI agar dilution method; assay type: functional
Fusobacterium varium [4] = assay: Antibacterial activity against Fusobacterium varium by CLSI agar dilution method; assay type: functional
Fusobacterium nucleatum [5] = assay: Antibacterial activity against Fusobacterium nucleatum assessed as susceptible isolates by CLSI agar dilution method; assay type: functional
[6] = system: Fusobacterium necrophorum; assay: Antibacterial activity against Fusobacterium necrophorum assessed as resistant isolates by CLSI agar dilution method; assay type: functional
Fusobacterium mortiferum [7] = assay: Antibacterial activity against Fusobacterium mortiferum by CLSI agar dilution method in presence of Tazobactam; assay type: functional
Outline: (§3)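 Agar dilution per CLSI guidelines on nonduplicate anaerobic bloodstream isolates collected at NTUH, January to December 2006. Isolates were spotted by Steers replicator onto supplemented Brucella blood agar and incubated anaerobically for 48 h at 35°C. MIC was the lowest drug concentration that inhibited growth. B. fragilis ATCC 25285, B. thetaiotaomicron ATCC 29741 and E. lentum ATCC 43055 were run as QC in each run.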

[8] = system: Fusobacterium necrophorum; assay: Antibacterial activity against Fusobacterium necrophorum by CLSI agar dilution method in presence of Tazobactam; assay type: functional; outline: as §3
Fusobacterium varium [9] = assay: Antibacterial activity against Fusobacterium varium assessed as resistant isolates by CLSI agar dilution method in presence of Tazobactam; assay type: functional; outline: as §2
Fusobacterium nucleatum [10] = assay: Antibacterial activity against Fusobacterium nucleatum assessed as resistant isolates by CLSI agar dilution method in presence of Tazobactam; assay type: functional; outline: as §2
Prevotella bivia [11] = assay: Antibacterial activity against Prevotella bivia by CLSI agar dilution method; assay type: functional
Prevotella buccae = assay: Antibacterial activity against Prevotella buccae assessed as susceptible isolates by CLSI agar dilution method; assay type: functional, Segatella buccae
Prevotella bivia [12] = assay: Antibacterial activity against Prevotella bivia assessed as resistant isolates by CLSI agar dilution method; assay type: functional
Prevotella bivia [13] = assay: Antibacterial activity against Prevotella bivia assessed as susceptible isolates by CLSI agar dilution method in presence of Tazobactam; assay type: functional; outline: as §3
Prevotella bivia [14] = assay: Antibacterial activity against Prevotella bivia assessed as resistant isolates by CLSI agar dilution method in presence of Tazobactam; assay type: functional; outline: as §2
[15] = system: Prevotella melaninogenica; assay: Antibacterial activity against Prevotella melaninogenica assessed as resistant isolates by CLSI agar dilution method in presence of Tazobactam; assay type: functional; outline: as §2
Clostridium septicum = assay: Antibacterial activity against beta-lactamase producing Clostridium septicum by CLSI agar dilution method; assay type: functional
[16] = system: Clostridium paraputrificum; assay: Antibacterial activity against beta-lactamase producing Clostridium paraputrificum assessed as susceptible isolates by CLSI agar dilution method; assay type: functional
Clostridium tertium = assay: Antibacterial activity against beta-lactamase producing Clostridium tertium assessed as susceptible isolates by CLSI agar dilution method; assay type: functional
[17] = system: Clostridium paraputrificum; assay: Antibacterial activity against beta-lactamase producing Clostridium paraputrificum assessed as resistant isolates by CLSI agar dilution method; assay type: functional
Parvimonas micra [18] = assay: Antibacterial activity against beta-lactamase producing Micromonas micros assessed as resistant isolates by CLSI agar dilution method; assay type: functional
Finegoldia magna [19] = assay: Antibacterial activity against beta-lactamase producing Finegoldia magna assessed as resistant isolates by CLSI agar dilution method; assay type: functional
[20] = system: Bacteroides thetaiotaomicron; assay: Antibacterial activity against beta-lactamase producing Bacteroides thetaiotaomicron assessed as resistant isolates by CLSI agar dilution method in presence of clavulanate; assay type: functional; outline: as §2
Phocaeicola vulgatus [21] = assay: Antibacterial activity against beta-lactamase producing Bacteroides vulgatus by CLSI agar dilution method in presence of clavulanate; assay type: functional; outline: as §1
Phocaeicola vulgatus [22] = assay: Antibacterial activity against beta-lactamase producing Bacteroides vulgatus assessed as susceptible isolates by CLSI agar dilution method in presence of clavulanate; assay type: functional; outline: as §1
Bacteroides uniformis [23] = assay: Antibacterial activity against beta-lactamase producing Bacteroides uniformis by CLSI agar dilution method in presence of clavulanate; assay type: functional; outline: as §3
Fusobacterium mortiferum [24] = assay: Antibacterial activity against Fusobacterium mortiferum by CLSI agar dilution method in presence of clavulanate; assay type: functional; outline: as §3
Fusobacterium varium [25] = assay: Antibacterial activity against Fusobacterium varium assessed as resistant isolates by CLSI agar dilution method in presence of clavulanate; assay type: functional; outline: as §2
Fusobacterium mortiferum [26] = assay: Antibacterial activity against Fusobacterium mortiferum assessed as resistant isolates by CLSI agar dilution method in presence of clavulanate; assay type: functional; outline: as §2
Prevotella bivia [27] = assay: Antibacterial activity against Prevotella bivia assessed as susceptible isolates by CLSI agar dilution method in presence of clavulanate; assay type: functional; outline: as §3
Prevotella intermedia = assay: Antibacterial activity against Prevotella intermedia assessed as susceptible isolates by CLSI agar dilution method in presence of clavulanate; assay type: functional; outline: as §3
Prevotella bivia [28] = assay: Antibacterial activity against Prevotella bivia assessed as resistant isolates by CLSI agar dilution method in presence of clavulanate; assay type: functional; outline: as §2
Veillonella parvula = assay: Antibacterial activity against Veillonella parvula by CLSI agar dilution method in presence of clavulanate; assay type: functional; outline: as §3
[29] = system: Clostridium paraputrificum; assay: Antibacterial activity against beta-lactamase producing Clostridium paraputrificum assessed as susceptible isolates by CLSI agar dilution method in presence of clavulanate; assay type: functional; outline: as §1
[30] = system: Clostridium paraputrificum; assay: Antibacterial activity against beta-lactamase producing Clostridium paraputrificum assessed as resistant isolates by CLSI agar dilution method in presence of clavulanate; assay type: functional; outline: as §2
[31] = system: Peptostreptococcus anaerobius; assay: Antibacterial activity against beta-lactamase producing Peptostreptococcus anaerobius by CLSI agar dilution method in presence of clavulanate; assay type: functional; outline: as §1
Parvimonas micra [32] = assay: Antibacterial activity against beta-lactamase producing Micromonas micros assessed as susceptible isolates by CLSI agar dilution method in presence of clavulanate; assay type: functional; outline: as §1
Finegoldia magna [33] = assay: Antibacterial activity against beta-lactamase producing Finegoldia magna assessed as susceptible isolates by CLSI agar dilution method in presence of clavulanate; assay type: functional; outline: as §1

In the case of CCN1CCN(C(=O)N[C@@H](C(=O)N[C@@H]2C(=O)N3[C@@H]2SC(C)(C)[C@@H]3C(=O)O)c2ccccc2)C(=O)C1=O [PIPERACILLIN], the Activity (Bacteroides fragilis) is reported as 62%, the MIC50 (Phocaeicola vulgatus [1]) is reported as over 128 µg/mL and the MIC90 (Phocaeicola vulgatus [1]) is reported as over 128 µg/mL. For the same molecule, the Activity (Phocaeicola vulgatus [2]) was 96%, the Activity (Bacteroides uniformis [3]) was 4% and the Activity (Bacteroides caccae) was 65%. The MIC50 (Fusobacterium varium [4]) was 2 µg/mL (≈ 3.86 µM), the MIC90 (Fusobacterium varium [4]) was 8 µg/mL (≈ 15.5 µM) and the Activity (Fusobacterium nucleatum [5]) was 90%. For the same molecule, the Activity [6] was 10%, the MIC50 (Fusobacterium mortiferum [7]) was 0.5 µg/mL and the MIC90 (Fusobacterium mortiferum [7]) was 2 µg/mL. For the same molecule, the MIC50 [8] was 0.5 µg/mL, the MIC90 [8] was 2 µg/mL and the Activity (Fusobacterium varium [9]) was 0%. It also gave an Activity (Fusobacterium nucleatum [10]) of 0%, an MIC50 (Prevotella bivia [11]) of 16 µg/mL (≈ 30.9 µM) and an MIC90 (Prevotella bivia [11]) of 128 µg/mL (≈ 247 µM). It also gave an Activity (Prevotella buccae) of 71%, an Activity (Prevotella bivia [12]) of 22% and an Activity (Prevotella bivia [13]) of 100%. The Activity (Prevotella bivia [14]) was 0%, the Activity [15] was 0% and the MIC50 (Clostridium septicum) was 0.25 µg/mL (≈ 0.483 µM). For the same molecule, the MIC90 (Clostridium septicum) was 2 µg/mL (≈ 3.86 µM), the Activity [16] was 100% and the Activity (Clostridium tertium) was 100%. For the same molecule, the Activity [17] was 0%, the Activity (Parvimonas micra [18]) was 3% and the Activity (Finegoldia magna [19]) was 3%.
CC1(C)S[C@@H]2[C@H](NC(=O)[C@H](N)c3ccc(O)cc3)C(=O)N2[C@H]1C(=O)O [AMOXICILLIN] was tested, and the Activity [20] was 33%, the MIC50 (Phocaeicola vulgatus [21]) was 8 µg/mL and the MIC90 (Phocaeicola vulgatus [21]) was 32 µg/mL. It also gave an Activity (Phocaeicola vulgatus [22]) of 53%, an MIC50 (Bacteroides uniformis [23]) of 8 µg/mL and an MIC90 (Bacteroides uniformis [23]) of 32 µg/mL. It also gave an MIC50 (Fusobacterium mortiferum [24]) of 2 µg/mL, an MIC90 (Fusobacterium mortiferum [24]) of 4 µg/mL and an Activity (Fusobacterium varium [25]) of 7%. The Activity (Fusobacterium mortiferum [26]) was 7%, the Activity (Prevotella bivia [27]) was 81% and the Activity (Prevotella intermedia) was 81%. The Activity (Prevotella bivia [28]) was 6%, the MIC (Veillonella parvula) was 0.12 µg/mL and the Activity [29] was 96%. For the same molecule, the Activity [30] was 4%, the MIC50 [31] was 0.25 µg/mL and the MIC90 [31] was 2 µg/mL. For the same molecule, the Activity (Parvimonas micra [32]) was 94% and the Activity (Finegoldia magna [33]) was 94%.
